The source of these data is ChEMBL document CHEMBL1140224, “Dihydrofuro[3,4-c]pyridinones as inhibitors of the cytolytic effects of the pore-forming glycoprotein perforin” (J Med Chem, 2008).

Series [1] deals with T1, Perforin-1 (Homo sapiens) (UniProt P14222).
T1 sequence (whole entry): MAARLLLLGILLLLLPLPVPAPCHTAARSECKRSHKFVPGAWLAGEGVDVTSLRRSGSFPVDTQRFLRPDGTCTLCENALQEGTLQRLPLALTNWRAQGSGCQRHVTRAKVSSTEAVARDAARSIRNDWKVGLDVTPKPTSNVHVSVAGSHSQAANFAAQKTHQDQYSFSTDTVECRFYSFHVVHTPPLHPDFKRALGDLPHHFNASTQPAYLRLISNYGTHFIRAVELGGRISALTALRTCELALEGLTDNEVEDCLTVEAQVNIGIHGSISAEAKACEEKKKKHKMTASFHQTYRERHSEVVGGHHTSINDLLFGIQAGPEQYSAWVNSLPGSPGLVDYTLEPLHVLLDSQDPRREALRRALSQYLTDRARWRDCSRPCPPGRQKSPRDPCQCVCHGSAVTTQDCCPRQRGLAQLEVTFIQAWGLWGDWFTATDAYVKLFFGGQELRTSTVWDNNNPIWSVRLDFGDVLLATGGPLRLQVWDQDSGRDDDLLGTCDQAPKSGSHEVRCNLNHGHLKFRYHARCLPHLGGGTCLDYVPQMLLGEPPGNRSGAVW
Nature of the series: Inhibition of human KHYG-1 NK cells delivered perforin-mediated death of human K562 cells upto 20 uM preincubated for 20 mins with KHYG-1 cells measured after 30 mins by 51Cr release assay. The format is cell-based. Conditions: in the assay text read “measured after 4 hrs” for “measured after 30 mins”. The essentials:
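KHYG-1 NK cells (4 × 10^5/ml, RPMI + 0.1% BSA) given inhibitor up to 20 µM, 20 min at RT. K562 targets labeled with 75 µCi 51Cr for 90 min at 37 °C, added at effector:target 2:1, 4 h at 37 °C. % specific lysis from experimental, spontaneous and maximum release. Mean of triplicates ± SEM; inhibition relative to untreated control, DMSO vehicle control.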

A short description of series [2]: Cytotoxicity against human KHYG-1 cells assessed as cell viability upto 20 uM after 24 hrs by trypan blue exclusion assay. It counts as cell-based. As to conditions: read-out: Activity. In a few lines:
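KHYG-1 cells at 4 × 10^5 cells/ml in RPMI + 0.1% BSA, compound up to 20 µM added for 20 min at RT. RPMI 0.1% BSA added in place of targets, 4 h at 37 °C, then washed ×3 and held 18 to 24 h at 37 °C in complete medium. Trypan blue read: clear cells as percent of total. DMSO vehicle control.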

For the next series, the system named is Salmonella typhimurium. Description: Mutagenic activity in Salmonella Typhimurium TA100 by Ames assay. Conditions: salmonella enterica subsp. enterica serovar typhimurium. It counts as toxicity, organism-based. Background: The Ames test uses bacterial strains that need an amino acid and regain growth without it when mutated back.
Series [3] concerns the target T1, Perforin-1 (Homo sapiens). Description: Inhibition of human CD3-CD56+ NK cell delivered perforin-mediated death of human K562 cells upto 20 uM preincubated for 30 mins with human CD3-CD56+ NK cell measured after 4 hrs by 51Cr release assay. The format is cell-based. In a few lines: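 Human CD3-CD56+ NK cells taken from donor buffy coats by Ficoll then negative MACS selection. Used same day or after up to 3 days in 100 U/mL IL-2. Up to 2 × 10^5 NK cells with inhibitor, DMSO or medium in RPMI 0.1% BSA, 30 min at RT. 1 × 10^4 51Cr-labeled K562 added, 4 h at 37 °C, % specific lysis, triplicates.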

Series [4] concerns the target Pneumolysin (Streptococcus pneumoniae serotype 4 (strain ATCC BAA-334 / TIGR4)) (UniProt P0C2J9). Nature of the series: Inhibition of Streptococcus pneumoniae pneumolysin-mediated lysis of sheep red blood cells. The essentials: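 Single-point test at 20 µM compound, using the perforin/SRBC turbidity format with pneumolysin in place of perforin. Compound in DMSO is preincubated with the lytic protein for at least 30 min. Sheep red blood cells in RBC buffer are then added, and absorbance at 650 nm is read at 0 min and after 15 min at 37 °C. Matching DMSO serves as negative control.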

Series [5] deals with T2, Tumor necrosis factor ligand superfamily member 6 (Homo sapiens) (UniProt P48023).
T2 sequence (whole entry): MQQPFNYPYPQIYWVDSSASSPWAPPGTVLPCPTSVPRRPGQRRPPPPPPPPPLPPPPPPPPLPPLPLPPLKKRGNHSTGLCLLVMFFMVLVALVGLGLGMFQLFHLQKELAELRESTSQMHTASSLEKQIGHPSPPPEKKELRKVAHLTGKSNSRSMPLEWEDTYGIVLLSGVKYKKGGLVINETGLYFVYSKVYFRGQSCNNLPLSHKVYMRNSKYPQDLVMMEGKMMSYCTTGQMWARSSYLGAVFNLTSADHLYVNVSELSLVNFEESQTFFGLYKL
Nature of the series: Inhibition of Fas ligand-mediated death of human Jurkat T cells upto 20 uM after 30 mins by 51Cr release assay. It counts as cell-based. The essentials:
(§1)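 Fifty thousand 51Cr-labeled Jurkat cells preincubated with 20 µM final inhibitor for 30 min at 37 °C. Anti-Fas agonistic mAb CH11 or recombinant TRAIL, each at 250 ng/mL final, in RPMI with 1% BSA for 2 h. Controls were DMSO diluent and a non-inhibitor at the same concentration; SDS gave maximum release. Supernatant 51Cr γ-counted, triplicates, mean ± SEM.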

The target in series [6] is Tumor necrosis factor ligand superfamily member 10 (Homo sapiens) (UniProt P50591). Nature of the series: Inhibition of recombinant TRAIL-mediated death of human Jurkat T cells upto 20 uM after 30 mins by 51Cr release assay. It counts as cell-based. In a few lines: as §1

Activity calls are given as the source filed them. No cut-off for these calls is given here.

Tumor necrosis factor ligand superfamily member 10 (Homo sapiens), sequence (P50591 whole entry): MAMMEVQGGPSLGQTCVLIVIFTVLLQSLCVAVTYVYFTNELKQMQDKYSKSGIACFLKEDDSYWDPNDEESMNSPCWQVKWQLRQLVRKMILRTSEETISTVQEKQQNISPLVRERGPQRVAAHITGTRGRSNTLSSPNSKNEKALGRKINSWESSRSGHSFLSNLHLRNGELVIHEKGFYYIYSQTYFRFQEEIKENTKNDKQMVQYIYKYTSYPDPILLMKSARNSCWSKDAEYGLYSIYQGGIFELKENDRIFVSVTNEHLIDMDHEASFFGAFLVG
Pneumolysin (Streptococcus pneumoniae serotype 4 (strain ATCC BAA-334 / TIGR4)), sequence (P0C2J9 whole entry): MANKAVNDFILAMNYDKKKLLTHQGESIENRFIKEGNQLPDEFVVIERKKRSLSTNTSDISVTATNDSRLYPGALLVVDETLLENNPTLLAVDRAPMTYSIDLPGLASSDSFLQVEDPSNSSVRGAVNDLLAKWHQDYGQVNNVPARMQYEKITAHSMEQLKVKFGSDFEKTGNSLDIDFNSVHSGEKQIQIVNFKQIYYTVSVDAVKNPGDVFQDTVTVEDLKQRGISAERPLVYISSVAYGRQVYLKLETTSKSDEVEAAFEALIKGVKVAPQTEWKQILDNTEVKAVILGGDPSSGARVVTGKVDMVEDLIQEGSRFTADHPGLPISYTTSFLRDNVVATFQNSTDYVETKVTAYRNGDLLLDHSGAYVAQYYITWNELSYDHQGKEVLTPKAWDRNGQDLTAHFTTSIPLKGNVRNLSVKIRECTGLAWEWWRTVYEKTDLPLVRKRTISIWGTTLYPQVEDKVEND

In series [1], `COc1ccc2oc(/C=C3\OC(=O)c4c3cc(C)[nH]c4=S)cc2c1` had an inhibition of 100%. Also, the viability at 24 h in series [2] was 0%.
Take `Cc1cc2c(c(=S)[nH]1)C(=O)O/C2=C\c1cccs1`: in the series on Salmonella typhimurium, the Activity result is given as “Not Active”.
For the compound `Cc1cc2c(c(=S)[nH]1)C(=O)O/C2=C\c1ccc(C)o1`, the inhibition in series [1] is 50%; in series [3], greater than 70%. Also, the result in the series with Salmonella typhimurium was Active. The outcome in series [4], in series [5] and in series [6] was inactive. In series [2], the viability at 24 h came to 72%.
In series [1], `Cc1cc2c(c(=S)[nH]1)C(=O)O/C2=C\c1ccc(-c2ccccc2)s1` registered an inhibition of 100%. In series [2], the viability at 24 h was 0%.
Take `Cc1cc2c(c(=S)[nH]1)C(=O)O/C2=C\c1ccc[nH]1`: the Activity entry with Salmonella typhimurium is reported as “Not Active”.
As for `Cc1cc2c(c(=S)[nH]1)C(=O)O/C2=C\c1cc2ccccc2[nH]1`, the inhibition in series [1] was 95%. For the same compound, the viability at 24 h in series [2] was 0%.
In the case of `Cc1cc2c(c(=S)[nH]1)C(=O)O/C2=C\c1ccco1`, in the series with Salmonella typhimurium, the outcome was Active.
The compound `Cc1cc2c(c(=S)[nH]1)C(=O)O/C2=C\c1csc2ccccc12` had an inhibition in series [1] of 63%. Moreover, the Activity result in the series on Salmonella typhimurium was “Not Active”. The viability at 24 h in series [2] was determined as 88%.
The compound `Cc1cc2c(c(=O)[nH]1)C(=O)O/C2=C\c1cc2ccccc2s1` registered an inhibition in series [1] of 65%. Further, the viability at 24 h in series [2] is 100%.

The term inhibition denotes the percentage by which the read-out fell short of the control.
